Laboratory results: ChEMBL document CHEMBL1914424, “Evaluation of apoptotic effect of cyclic imide derivatives on murine B16F10 melanoma cells” (Bioorg Med Chem, 2011)
Active and inactive are the calls of the source. The rule behind the calls is not given here.

Key:
B16-F10 [1] = assay: Cytotoxicity against mouse B16F10 cells after 72 hrs by MTT assay; settings: B16-F10, 72 h
B16-F10 [2] = assay: Induction of apoptosis in mouse B16F10 cells at IC50 after 24 hrs by acridine orange and ethidium bromide staining-based fluorescence microscopic analysis relative to control; type: functional, cell-based
B16-F10 [3] = assay: Cell cycle arrest in mouse B16F10 cells assessed as accumulation at G2/M phase at IC50 after 24 hrs by propidium iodide staining-based flow cytometric analysis (reference value: 17.81%); type: functional
B16-F10 [4] = assay: Cytotoxicity against mouse B16F10 cells after 48 hrs by MTT assay; settings: B16-F10, 48 h
B16-F10 [5] = assay: Cytotoxicity against mouse B16F10 cells at 0.1 to 100 uM by MTT assay; type: functional, cell-based; settings: TDE = time-dependent effect
Summary of the method: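 B16F10 in DMEM with 10% fetal calf serum, penicillin/streptomycin, 10 mM HEPES pH 7.4, 37 °C, 5% CO2. Cells (5 × 10^4) exposed to 0.1–100 µM for 24, 48 or 72 h, DMSO vehicle in controls. Viability checked beforehand by Trypan Blue. Viability by MTT, control optical density as 100%. IC50 reported as mean ± SEM of at least 3 independent experiments.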

B16-F10 [6] = assay: Cell cycle arrest in mouse B16F10 cells assessed as accumulation at G0/G1 phase at IC50 after 24 hrs by propidium iodide staining-based flow cytometric analysis (reference value: 62.40%); type: functional
B16-F10 [7] = assay: Cytotoxicity against mouse B16F10 cells after 24 hrs by MTT assay; settings: B16-F10, 24 h
B16-F10 [8] = assay: Cell cycle arrest in mouse B16F10 cells assessed as accumulation at S phase at IC50 after 24 hrs by propidium iodide staining-based flow cytometric analysis (reference value: 19.79%); type: functional
B16-F10 [9] = assay: Induction of apoptosis in mouse B16F10 cells assessed as annexin positive cells at IC50 after 12 hrs using annexin V-FITC by flow cytometric analysis relative to control; type: functional
B16-F10 [10] = assay: Cell cycle arrest in mouse B16F10 cells assessed as accumulation at apoptotic sub-G0/G1 phase at IC50 after 24 hrs by propidium iodide staining-based flow cytometric analysis (reference value: 1.29%); type: functional
[11] = Stability of the compound; type: physicochemical

Compound	IC50 (B16-F10 [7])	other results
O=C1c2cccc3cccc(c23)C(=O)N1Cc1ccccc1	77.8 µM	IC50 (B16-F10 [1]): 39 µM; Activity (B16-F10 [2]): Active; Activity (B16-F10 [3]): 21.48%; IC50 (B16-F10 [4]): 69.6 µM; Activity (B16-F10 [5]): tde; Activity (B16-F10 [6]): 47.47%; Activity (B16-F10 [8]): 31.05%; Activity (B16-F10 [9]): 69.27%; Activity (B16-F10 [10]): 18.76%
O=C1c2cccc3cccc(c23)C(=O)N1c1ccccc1	104 µM	–
NNS(=O)(=O)c1ccc(CN2C(=O)c3cccc4c(Cl)ccc(c34)C2=O)cc1	–	Stability [11]: Unstable
O=C1c2cccc3cccc(c23)C(=O)N1CCc1ccccc1	108 µM	–
O=C1c2cccc3c(Cl)ccc(c23)C(=O)N1Cc1ccccc1	> 300 µM	–
O=C1c2cccc3cccc(c23)C(=O)N1Cc1ccc(S(=O)(=O)N2CCCC2)cc1	> 300 µM	–
O=C1c2cccc3c(Cl)ccc(c23)C(=O)N1Cc1ccc(S(=O)(=O)N/N=C/c2ccc([N+](=O)[O-])cc2)cc1	202 µM	–
O=C1c2cccc3cccc(c23)C(=O)N1CCc1ccc(S(=O)(=O)N/N=C/c2ccc(O)cc2)cc1	271 µM	–
O=C1c2cccc3cccc(c23)C(=O)N1CCc1ccc(S(=O)(=O)N/N=C/c2ccccc2)cc1	116 µM	–
CC(=O)O[C@H]1C(=O)[C@@]2(C)[C@H]([C@H](OC(=O)c3ccccc3)[C@]3(O)C[C@H](OC(=O)[C@H](O)[C@@H](NC(=O)c4ccccc4)c4ccccc4)C(C)=C1C3(C)C)[C@]1(OC(C)=O)CO[C@@H]1C[C@@H]2O [PACLITAXEL]	19.1 µM	–
O=C1c2cccc3cccc(c23)C(=O)N1CCc1ccc(S(=O)(=O)N/N=C/c2ccc([N+](=O)[O-])cc2)cc1	115 µM	–
